Source: ChEMBL document CHEMBL1955778, “Design and synthesis of novel 7-aminoquinazoline derivatives: antitumor and anticonvulsant activities” (Bioorg Med Chem Lett, 2012)

Key:
SNB-75 = experiment: Growth inhibition of human SNB75 cells at 10 uM relative to control; type: functional; details: read-out: GI
In short: (§1)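 Single-dose screen across the 60-cell-line human tumor panel at 10 μM. Growth inhibition is reported as a percentage, taken as 100 minus the % growth relative to untreated control.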

A549 = experiment: Growth inhibition of human A549 cells at 10 uM relative to control; type: functional; details: read-out: GI
In short: (§2)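 Each cell line in a 60-line human tumour panel exposed to one 10 μM concentration. Growth inhibition percentage computed as 100 minus the percentage activity relative to control.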

Mus musculus [1] = species on record: Mus musculus; experiment: Protective index, ratio of TD50 for mouse to ED50 for pentylenetetrazol-induced seizure in mouse; type: functional
In short: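 Mice. Index is TD50/ED50. TD50 is the dose causing minimal neurological toxicity in 50% of mice in the Chimney test. ED50 is the dose protecting 50% of mice against pentylenetetrazole-induced seizures. Both are estimated from testing at several doses.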

SNB-19 = experiment: Growth inhibition of human SNB19 cells at 10 uM relative to control; type: functional; details: read-out: GI; in short: as §1
CAKI-1 = experiment: Growth inhibition of human CAKI-1 cells at 10 uM relative to control; type: functional; details: read-out: GI; in short: as §2
HCT-15 = experiment: Growth inhibition of human HCT15 cells at 10 uM relative to control; type: functional; details: read-out: GI; in short: as §2
HL-60(TB) = experiment: Growth inhibition of human HL-60(TB) cells at 10 uM relative to control; type: functional; details: read-out: GI
In short: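 Single-dose screen at 10 μM across the 60-cell-line tumour panel. Percent growth inhibition = 100 minus percent growth activity relative to untreated control.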

Mus musculus [2] = experiment: Anticonvulsant activity in ip dosed mouse assessed as protection against pentylenetetrazol-induced seizure administered 30 min prior to pentylenetetrazol-challenge measured after 60 mins; type: functional
In short: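 Mice received several doses for quantification. ED50 taken as the dose protecting 50% of mice against pentylenetetrazol-induced seizures.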

Mus musculus [3] = experiment: Anticonvulsant activity in mouse assessed as protection against maximal electroshock-induced seizure at 1 mmol/kg, ip administered 30 min prior to maximal electroshock-challenge measured after 60 mins relative to control; type: functional
EKVX = experiment: Growth inhibition of human EKVX cells at 10 uM relative to control; type: functional; details: read-out: GI; in short: as §2
OVCAR-8 = experiment: Growth inhibition of human OVCAR8 cells at 10 uM relative to control; type: functional; details: read-out: GI; in short: as §2
NCI-H522 = experiment: Growth inhibition of human NCI-H522 cells at 10 uM relative to control; type: functional; details: read-out: GI; in short: as §2
U-251 = experiment: Growth inhibition of human U251 cells at 10 uM relative to control; type: functional; details: read-out: GI; in short: as §1
MOLT-4 = experiment: Growth inhibition of human MOLT4 cells at 10 uM relative to control; type: functional; details: read-out: GI; in short: as §2
K562 = experiment: Growth inhibition of human K562 cells at 10 uM relative to control; type: functional; details: read-out: GI; in short: as §2
MCF7 = experiment: Growth inhibition of human MCF7 cells at 10 uM relative to control; type: functional; details: read-out: GI; in short: as §2
SK-MEL-28 = experiment: Growth inhibition of human SK-MEL-28 cells at 10 uM relative to control; type: functional; details: read-out: GI; in short: as §2
Mus musculus [4] = experiment: Anticonvulsant activity in mouse assessed as protection against strychnine-induced seizure at 1 mmol/kg, ip administered 30 min prior to strychnine-challenge measured after 60 mins relative to control; type: functional
Mus musculus [5] = experiment: Anticonvulsant activity in mouse assessed as protection against picrotoxin-induced seizure at 1 mmol/kg, ip administered 30 min prior to picrotoxin-challenge measured after 60 mins relative to control; type: functional
MDA-MB-468 = experiment: Growth inhibition of human MDA-MB-468 cells at 10 uM relative to control; type: functional; details: read-out: GI; in short: as §2
SN12C = experiment: Growth inhibition of human SN12C cells at 10 uM relative to control; type: functional; details: read-out: GI; in short: as §1
[6] = Toxicity in ip dose mouse assessed as mortality; type: organism-based; details: in vivo
In short: (§3)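 In mice, LD50 is the dose causing 50% mortality. ED50 is the dose protecting 50% of mice against pentylenetetrazole-induced seizures. Therapeutic index = LD50/ED50.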

[7] = Growth inhibition of human 786-O cells at 10 uM relative to control; type: functional; details: 786-0, read-out: GI; in short: as §2
[8] = Growth inhibition of human Hs 578T cells at 10 uM relative to control; type: functional; details: read-out: GI; in short: as §2
CCRF-CEM = experiment: Growth inhibition of human CCRF-CEM cells at 10 uM relative to control; type: functional; details: read-out: GI; in short: as §2
SR = experiment: Growth inhibition of human SR cells at 10 uM relative to control; type: functional; details: read-out: GI; in short: as §1
SF-268 = experiment: Growth inhibition of human SF268 cells at 10 uM relative to control; type: functional; details: read-out: GI; in short: as §2
OVCAR-4 = experiment: Growth inhibition of human OVCAR4 cells at 10 uM relative to control; type: functional; details: read-out: GI; in short: as §2
MDA-MB-231 = experiment: Growth inhibition of human MDA-MB-231 cells at 10 uM relative to control; type: functional; details: read-out: GI; in short: as §2
UO-31 = experiment: Growth inhibition of human UO31 cells at 10 uM relative to control; type: functional; details: read-out: GI; in short: as §1
NCI-H226 = experiment: Growth inhibition of human NCI-H226 cells at 10 uM relative to control; type: functional; details: read-out: GI; in short: as §2
RPMI-8226 = experiment: Growth inhibition of human RPMI8226 cells at 10 uM relative to control; type: functional; details: read-out: GI; in short: as §2
[9] = Therapeutic index, ratio of LD50 for mouse to ED50 for pentylenetetrazol-induced seizure in mouse; type: organism-based; details: in vivo, read-out: Ratio LD50/ED50; in short: as §3
T47D = experiment: Growth inhibition of human T47D cells at 10 uM relative to control; type: functional; details: read-out: GI; in short: as §1
NCI-H23 = experiment: Growth inhibition of human NCI-H23 cells at 10 uM relative to control; type: functional; details: read-out: GI; in short: as §2
MDA-MB-435 = experiment: Growth inhibition of human MDA-MB-435 cells at 10 uM relative to control; type: functional; details: read-out: GI; in short: as §2
HCT-116 = experiment: Growth inhibition of human HCT116 cells at 10 uM relative to control; type: functional; details: read-out: GI; in short: as §2
PC-3 = experiment: Growth inhibition of human PC3 cells at 10 uM relative to control; type: functional; details: read-out: GI; in short: as §2
Mus musculus [10] = experiment: Anticonvulsant activity in mouse assessed as protection against pentylenetetrazol-induced seizure at 1 mmol/kg, ip administered 30 min prior to pentylenetetrazol-challenge measured after 60 mins relative to control; type: functional
KM12 = experiment: Growth inhibition of human KM12 cells at 10 uM relative to control; type: functional; details: read-out: GI; in short: as §2
[11] = Neurotoxicity in ip dosed mouse assessed as impaired motor coordination administered 30 mins prior to test by chimney test; type: toxicity, organism-based; details: in vivo
In short: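 Mice, Chimney test. TD50 is the dose that produces minimal neurological toxicity (impaired motor coordination) in 50% of animals, estimated from testing at several doses.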

Cc1ccccc1-n1c(C)nc2cc(N3C(=O)CSC3c3ccccc3)ccc2c1=O (stereo unspecified)
inhibition of growth at 10 µM (SNB-75): 19.5%
inhibition of growth at 10 µM (A549): 8.1%
Ratio TD50/ED50 (Mus musculus [1]): 1.06
inhibition of growth at 10 µM (SNB-19): 9.7%
inhibition of growth at 10 µM (CAKI-1): 15.6%
inhibition of growth at 10 µM (HCT-15): 13.3%
inhibition of growth at 10 µM (HL-60(TB)): 32.7%
ED50 (Mus musculus [2]): 700 µmol/kg
Activity (Mus musculus [3]): 100%
inhibition of growth at 10 µM (EKVX): 12.8%
inhibition of growth at 10 µM (OVCAR-8): 5%
inhibition of growth at 10 µM (NCI-H522): 18%
inhibition of growth at 10 µM (U-251): 13%
inhibition of growth at 10 µM (MOLT-4): 46.3%
inhibition of growth at 10 µM (K562): 37.6%
inhibition of growth at 10 µM (MCF7): 21.8%
inhibition of growth at 10 µM (SK-MEL-28): 5%
Activity (Mus musculus [4]): 0%
Activity (Mus musculus [5]): 50%
inhibition of growth at 10 µM (MDA-MB-468): 25.8%
inhibition of growth at 10 µM (SN12C): 3%
LD50 [6]: 1500 µmol/kg
inhibition of growth at 10 µM [7]: 3%
inhibition of growth at 10 µM [8]: 6%
inhibition of growth at 10 µM (CCRF-CEM): 31.1%
inhibition of growth at 10 µM (SR): 35.3%
inhibition of growth at 10 µM (SF-268): 14.2%
inhibition of growth at 10 µM (OVCAR-4): 3%
inhibition of growth at 10 µM (MDA-MB-231): 17.3%
inhibition of growth at 10 µM (UO-31): 22%
inhibition of growth at 10 µM (NCI-H226): 14.3%
inhibition of growth at 10 µM (RPMI-8226): 21.4%
selectivity ratio [9]: 2.13
inhibition of growth at 10 µM (T47D): 25.8%
inhibition of growth at 10 µM (NCI-H23): 4.4%
inhibition of growth at 10 µM (MDA-MB-435): 9.7%
inhibition of growth at 10 µM (HCT-116): 16%
inhibition of growth at 10 µM (PC-3): 26.9%
Activity (Mus musculus [10]): 100%
inhibition of growth at 10 µM (KM12): 15.5%
TD50 at 0.5 h [11]: 750 µmol/kg
